According to ChEMBL document CHEMBL4627400, “Discovery of Dihydropyrrolo[1,2-a]pyrazin-3(4H)-one-Based Second-Generation GluN2C- and GluN2D-Selective Positive Allosteric Modulators (PAMs) of the N-Methyl-d-Aspartate (NMDA) Receptor” (J Med Chem, 2020):
In brackets after ≈: the same amount, converted by molar mass.

Key:
[1] = molecular target: Glutamate NMDA receptor; Grin1/Grin2a (Rattus norvegicus, UniProt P35439+Q00959); assay: Positive allosteric modulation of recombinant rat GluN1a/GluN2A receptor expressed in Xenopus laevis oocytes assessed as increase in glycine/L-glutamate-induced channel current at 10 to 30 uM by two-electrode voltage clamp method relative to control; type: cell-based
Sequence of Glutamate NMDA receptor; Grin1/Grin2a (Q00959 whole entry, other chains not shown): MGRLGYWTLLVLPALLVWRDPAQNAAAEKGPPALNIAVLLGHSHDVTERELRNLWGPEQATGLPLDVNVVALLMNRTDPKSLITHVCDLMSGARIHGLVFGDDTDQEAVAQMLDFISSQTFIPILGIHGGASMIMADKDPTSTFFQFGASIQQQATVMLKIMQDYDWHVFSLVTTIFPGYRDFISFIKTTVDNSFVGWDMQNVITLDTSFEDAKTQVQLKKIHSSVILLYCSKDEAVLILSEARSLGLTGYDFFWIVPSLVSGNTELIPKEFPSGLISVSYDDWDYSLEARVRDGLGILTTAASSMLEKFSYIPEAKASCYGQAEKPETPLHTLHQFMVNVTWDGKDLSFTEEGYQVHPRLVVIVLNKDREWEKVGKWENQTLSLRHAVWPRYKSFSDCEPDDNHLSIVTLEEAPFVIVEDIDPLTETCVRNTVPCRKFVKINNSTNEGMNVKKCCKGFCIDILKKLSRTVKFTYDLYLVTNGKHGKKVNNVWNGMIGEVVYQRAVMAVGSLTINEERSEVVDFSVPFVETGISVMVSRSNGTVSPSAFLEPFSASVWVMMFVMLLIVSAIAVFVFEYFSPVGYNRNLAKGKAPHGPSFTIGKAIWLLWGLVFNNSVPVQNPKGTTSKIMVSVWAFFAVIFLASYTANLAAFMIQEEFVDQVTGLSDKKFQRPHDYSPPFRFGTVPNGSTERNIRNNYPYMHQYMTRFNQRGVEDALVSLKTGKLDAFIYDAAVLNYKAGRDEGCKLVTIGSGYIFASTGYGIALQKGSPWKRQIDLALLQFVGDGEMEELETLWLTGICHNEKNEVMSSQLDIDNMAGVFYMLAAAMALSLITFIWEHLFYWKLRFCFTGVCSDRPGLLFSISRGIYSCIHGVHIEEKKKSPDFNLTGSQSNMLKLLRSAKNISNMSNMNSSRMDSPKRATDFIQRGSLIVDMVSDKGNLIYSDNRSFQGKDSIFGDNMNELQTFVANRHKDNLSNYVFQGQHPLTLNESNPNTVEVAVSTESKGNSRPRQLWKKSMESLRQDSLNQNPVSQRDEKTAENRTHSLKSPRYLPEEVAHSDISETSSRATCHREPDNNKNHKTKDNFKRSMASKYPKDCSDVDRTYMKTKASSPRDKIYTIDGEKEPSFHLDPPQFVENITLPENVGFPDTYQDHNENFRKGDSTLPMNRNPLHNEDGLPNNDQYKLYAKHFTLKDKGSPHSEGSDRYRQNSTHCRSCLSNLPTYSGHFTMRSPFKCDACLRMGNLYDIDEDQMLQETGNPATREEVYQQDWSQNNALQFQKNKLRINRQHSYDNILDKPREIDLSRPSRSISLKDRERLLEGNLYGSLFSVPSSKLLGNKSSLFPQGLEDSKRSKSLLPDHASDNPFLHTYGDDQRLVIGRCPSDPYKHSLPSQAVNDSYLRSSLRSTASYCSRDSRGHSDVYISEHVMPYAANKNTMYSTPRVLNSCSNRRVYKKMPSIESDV
Method in brief: (§1)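 TEVC at −40 mV, 23 °C, in 90 NaCl/1 KCl/0.5 BaCl/0.005 EDTA/10 HEPES (mM), pH 7.4. Oocytes expressed rat GluN1/GluN2A or GluN1/GluN2B. […] Some GluN2A oocytes were BAPTA-loaded. 4–17 oocytes from 1–3 frogs.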

[2] = molecular target: Ionotropic glutamate receptor NMDA 1/2D (Rattus norvegicus) (UniProt P35439+Q62645); assay: Positive allosteric modulation of recombinant rat GluN1a/GluN2D receptor expressed in Xenopus laevis oocytes assessed as increase in glycine/L-glutamate-induced channel current at 30 uM by two-electrode voltage clamp method relative to control; type: cell-based
Method in brief: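 Oocytes expressing rat GluN1/GluN2C or GluN2D, held at −40 mV in HEPES-buffered Ba2+ solution, pH 7.4, 23 °C. […] Current given as percent of agonist-alone response. […] Doubling concentration is the concentration giving 2-fold response; reported as […] log. 6–19 oocytes from 2–3 frogs.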

[3] = molecular target: Glutamate NMDA receptor; Grin1/Grin2c (Rattus norvegicus) (UniProt P35439+Q00961); assay: Positive allosteric modulation of recombinant rat GluN1a/GluN2C receptor expressed in Xenopus laevis oocytes assessed as increase in glycine/L-glutamate-induced channel current at 30 uM by two-electrode voltage clamp method relative to control; type: cell-based
Method in brief: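 Oocytes expressing rat GluN1/GluN2C or GluN2D, held at −40 mV in HEPES-buffered Ba2+ solution, pH 7.4, 23 °C. Current given as percent of agonist-alone response. Doubling concentration is the concentration giving 2-fold response; reported as […] log. 6–19 oocytes from 2–3 frogs.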

[4] = molecular target: Glutamate NMDA receptor; Grin1/Grin2b (Rattus norvegicus, UniProt P35439+Q00960); assay: Positive allosteric modulation of recombinant rat GluN1a/GluN2B receptor expressed in Xenopus laevis oocytes assessed as increase in glycine/L-glutamate-induced channel current at 10 to 30 uM by two-electrode voltage clamp method relative to control; type: cell-based; method in brief: as §1
Sequence of Glutamate NMDA receptor; Grin1/Grin2b (Q00960 whole entry, other chains not shown): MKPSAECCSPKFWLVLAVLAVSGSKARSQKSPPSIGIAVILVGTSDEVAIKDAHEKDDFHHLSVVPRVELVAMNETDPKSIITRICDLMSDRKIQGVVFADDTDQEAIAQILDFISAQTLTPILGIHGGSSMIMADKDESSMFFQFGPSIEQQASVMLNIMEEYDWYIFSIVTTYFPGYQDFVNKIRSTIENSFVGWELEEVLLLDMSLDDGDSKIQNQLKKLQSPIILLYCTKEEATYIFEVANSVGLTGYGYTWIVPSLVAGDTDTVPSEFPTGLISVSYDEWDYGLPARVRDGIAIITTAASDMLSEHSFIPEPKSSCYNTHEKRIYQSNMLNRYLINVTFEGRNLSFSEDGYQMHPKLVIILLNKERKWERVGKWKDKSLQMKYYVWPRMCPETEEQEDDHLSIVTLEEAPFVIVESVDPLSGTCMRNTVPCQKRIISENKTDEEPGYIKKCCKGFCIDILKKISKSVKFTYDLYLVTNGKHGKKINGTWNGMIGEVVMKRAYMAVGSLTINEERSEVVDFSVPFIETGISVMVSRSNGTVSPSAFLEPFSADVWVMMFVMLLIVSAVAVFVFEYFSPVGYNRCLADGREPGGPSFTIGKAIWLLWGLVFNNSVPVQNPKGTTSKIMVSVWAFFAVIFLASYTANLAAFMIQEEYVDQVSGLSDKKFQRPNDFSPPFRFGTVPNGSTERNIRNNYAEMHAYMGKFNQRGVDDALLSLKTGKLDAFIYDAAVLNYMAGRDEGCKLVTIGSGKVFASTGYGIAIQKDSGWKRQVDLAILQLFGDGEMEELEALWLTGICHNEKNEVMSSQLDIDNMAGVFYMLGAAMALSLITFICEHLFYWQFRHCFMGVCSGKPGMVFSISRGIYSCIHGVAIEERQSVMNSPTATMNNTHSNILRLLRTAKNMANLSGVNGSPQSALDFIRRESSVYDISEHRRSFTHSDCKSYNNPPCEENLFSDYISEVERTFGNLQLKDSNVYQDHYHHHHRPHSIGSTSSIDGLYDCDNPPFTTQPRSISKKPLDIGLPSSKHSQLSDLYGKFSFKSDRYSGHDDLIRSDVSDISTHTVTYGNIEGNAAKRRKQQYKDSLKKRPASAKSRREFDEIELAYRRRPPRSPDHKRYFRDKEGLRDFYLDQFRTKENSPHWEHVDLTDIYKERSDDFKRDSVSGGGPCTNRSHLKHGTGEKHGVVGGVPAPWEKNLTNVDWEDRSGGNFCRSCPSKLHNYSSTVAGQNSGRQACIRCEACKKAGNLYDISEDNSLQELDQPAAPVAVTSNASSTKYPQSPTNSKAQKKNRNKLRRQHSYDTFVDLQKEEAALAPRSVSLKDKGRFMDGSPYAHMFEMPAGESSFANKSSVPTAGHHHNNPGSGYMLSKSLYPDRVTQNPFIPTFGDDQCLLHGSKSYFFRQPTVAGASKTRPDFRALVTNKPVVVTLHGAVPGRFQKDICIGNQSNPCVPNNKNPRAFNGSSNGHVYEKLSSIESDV

[5] = Aqueous solubility of the compound at pH 7.4 after 30 mins by nephelometric analysis; type: physicochemical; conditions: buffer
[6] = molecular target: Glutamate NMDA receptor; Grin1/Grin2c (Rattus norvegicus, UniProt P35439+Q00961)
[7] = molecular target: Ionotropic glutamate receptor NMDA 1/2D (Rattus norvegicus, UniProt P35439+Q62645)

Structure (SMILES)	Activity [1]	%max [2]	%max [3]	Activity [4]	solubility kinetic at 0.5 h [5]	EC50 [6]	EC50 [7]
COc1cc2c(cc1OC)C(COc1ncccn1)N(C(=O)c1cccc(C(F)(F)F)c1)CC2 (stereo not drawn)	Not Active	95%	97%	Not Active	–	–	–
COc1ccc(OCC2c3cnn(C)c3CCN2C(=O)c2cccc(Cl)c2)cc1 (stereo not drawn)	Not Active	220%	210%	Not Active	–	–	–
COc1ccc(OCC2c3cccn3CCN2C(=O)c2cccc(Cl)c2)cc1 (stereo not drawn)	Not Active	370%	370%	Not Active	36 µM (≈ 14.3 µg/mL)	2510 nM	3160 nM
COc1ccc(OCC2c3cccn3CCN2C(=O)c2cccc(C(F)(F)F)c2)cc1 (stereo not drawn)	Not Active	290%	380%	Not Active	58 µM (≈ 25 µg/mL)	1580 nM	2000 nM
COc1ccc(OCC2c3cc(OC)c(OC)cc3CC(=O)N2Cc2cccc(Cl)c2)cc1 (stereo not drawn)	Not Active	340%	270%	Not Active	–	5010 nM	10000 nM
COc1ccc(OCC2c3ccc(OC)cc3CC(=O)N2CCCC(F)(F)F)cc1 (stereo not drawn)	Not Active	450%	290%	Not Active	–	7940 nM	20000 nM
COCCOCCN1C(=O)Cc2cc(OC)ccc2C1COc1ccc(OC)cc1 (stereo not drawn)	Not Active	100%	98%	Not Active	–	–	–
COc1ccc(OCC2c3sccc3CCN2C(=O)/C=C/C(F)(F)F)cc1 (stereo not drawn)	Not Active	330%	290%	Not Active	–	12600 nM	15800 nM
COc1ccc(OCC2c3occc3CCN2C(=O)c2cccc(Cl)c2)cc1 (stereo not drawn)	Not Active	470%	340%	Not Active	–	6310 nM	7940 nM
COc1ccc(OCC2c3cccn3CC(=O)N2Cc2cccc(C(F)(F)F)c2)cc1 (stereo not drawn)	Not Active	400%	300%	Not Active	57 µM (≈ 24.5 µg/mL)	1260 nM	1580 nM
COc1ccc(OCC2c3ccc(OC)cc3CC(=O)N2Cc2c[nH]nn2)cc1 (stereo not drawn)	Not Active	98%	110%	Not Active	–	–	–
COc1ccc(OCC2c3ccc(OC)cc3CC(=O)N2CCc2c[nH]c3ccccc23)cc1 (stereo not drawn)	Not Active	85%	85%	Not Active	–	–	–
COc1ccc(OCC2c3ccc(OC(C)C)cc3CC(=O)N2Cc2cccc(Cl)c2)cc1 (stereo not drawn)	Not Active	370%	350%	Not Active	–	398 nM	501 nM
COc1ccc(OCC2c3ccc(OC(C)C)cc3CC(=O)N2Cc2cccc(F)c2)cc1 (stereo not drawn)	130%	330%	320%	130%	–	1000 nM	2000 nM
COc1cc2c(cc1OC)C(COC1CCOCC1)N(C(=O)c1cccc(C(F)(F)F)c1)CC2 (stereo not drawn)	Not Active	95%	100%	Not Active	–	–	–
COc1ccc(OCC2c3ccc(OC)cc3CC(=O)N2Cc2cccc(Cl)c2)cc1 (stereo not drawn)	Not Active	330%	270%	Not Active	–	2000 nM	2510 nM
COc1ccc(OCC2c3ccc(OC(C)C)cc3CC(=O)N2Cc2cccc(C(F)(F)F)c2)cc1 (stereo not drawn)	Not Active	310%	280%	Not Active	–	398 nM	631 nM
COc1ccc(OC[C@@H]2c3cccn3CCN2C(=O)c2cccc(C(F)(F)F)c2)cc1	Not Active	98%	99%	Not Active	58 µM (≈ 25 µg/mL)	–	–
COc1ccc(OCC2c3ccsc3CCN2C(=O)c2cccc(Cl)c2)cc1 (stereo not drawn)	Not Active	340%	330%	Not Active	–	3980 nM	5010 nM
COc1ccc(OCC2c3ccc(OCC(C)C)cc3CCN2C(=O)c2cccc(Cl)c2)cc1 (stereo not drawn)	Not Active	–	–	Not Active	–	1000 nM	1260 nM

Structure (SMILES)	Activity [1]	%max [2]	%max [3]	Activity [4]	solubility kinetic at 0.5 h [5]	EC50 [6]	EC50 [7]
COc1ccc(OCC2c3ccsc3CCN2C(=S)c2cccc(Cl)c2)cc1 (stereo not drawn)	Not Active	94%	97%	Not Active	–	–	–
COc1ccc(OCC2c3ccc(OCC(C)C)cc3CC(=O)N2Cc2cccc(Cl)c2)cc1 (stereo not drawn)	130%	370%	280%	130%	–	398 nM	631 nM
COc1ccc(OC[C@@H]2c3cccn3CC(=O)N2Cc2cccc(C(F)(F)F)c2)cc1	Not Active	88%	84%	Not Active	57 µM (≈ 24.5 µg/mL)	–	–
COc1ccc(OCC2c3sc(C)nc3CCN2C(=O)c2cccc(Cl)c2)cc1 (stereo not drawn)	Not Active	100%	100%	Not Active	–	–	–
COc1cc2c(cc1OC)C(CO)N(C(=O)c1cccc(C(F)(F)F)c1)CC2 (stereo not drawn)	Not Active	95%	98%	Not Active	–	–	–
COc1ccc(OC[C@H]2c3cccn3CCN2C(=O)c2cccc(C(F)(F)F)c2)cc1	Not Active	540%	460%	Not Active	58 µM (≈ 25 µg/mL)	1260 nM	1260 nM
COc1ccc(OCC2c3sccc3CCN2C(=O)c2ccc(Cl)s2)cc1 (stereo not drawn)	Not Active	400%	290%	Not Active	–	5010 nM	5010 nM
COc1ccc(OCC2c3cc(OC)c(OC)cc3CCN2C(=O)c2cccc(Cl)c2)s1 (stereo not drawn)	Not Active	110%	100%	Not Active	–	–	–
COc1cc2c(cc1OC)C(COc1ccccn1)N(C(=O)c1cccc(C(F)(F)F)c1)CC2 (stereo not drawn)	Not Active	97%	96%	Not Active	–	–	–
CCCN1C(=O)Cc2cc(OC)ccc2C1COc1ccc(OC)cc1 (stereo not drawn)	Not Active	94%	97%	Not Active	–	–	–
COc1ccc(OC[C@@H]2c3cccn3CCN2C(=O)c2cccc(Cl)c2)cc1	Not Active	99%	98%	Not Active	36 µM (≈ 14.3 µg/mL)	–	–
COc1ccc(OCC2c3ccc(OC)cc3CC(=O)N2CCCN(C)C)cc1 (stereo not drawn)	Not Active	96%	110%	Not Active	–	–	–
COc1ccc(OCC2c3cc(OC)c(OC)cc3CCN2C(=O)c2cccc(C(F)(F)F)c2)cc1 (stereo not drawn)	Not Active	–	–	Not Active	–	–	–
COc1ccc(OCC2c3ccc(OC(C)C)cc3CCN2C(=O)c2cccc(C(F)(F)F)c2)cc1 (stereo not drawn)	Not Active	–	–	Not Active	–	1580 nM	2510 nM
COc1ccc(OCC2c3ccccc3CCN2C(=O)c2cccc(Cl)c2)cc1 (stereo not drawn)	Not Active	300%	260%	Not Active	–	6310 nM	7940 nM
COc1ccc(OCC2c3cccn3CC(=S)N2Cc2cccc(C(F)(F)F)c2)cc1 (stereo not drawn)	Not Active	110%	120%	Not Active	–	–	–
COc1ccc(OCC2c3ccc(OC(C)C)cc3CCN2C(=O)c2cccc(F)c2)cc1 (stereo not drawn)	Not Active	–	–	Not Active	–	–	7940 nM
COc1cc2c(cc1OC)C(COc1cccnc1)N(C(=O)c1cccc(C(F)(F)F)c1)CC2 (stereo not drawn)	Not Active	88%	90%	Not Active	–	–	–
COc1ccc(OCC2c3ccc(OC(C)C)cc3CCN2C(=O)c2cccc(Cl)c2)cc1 (stereo not drawn)	Not Active	250%	240%	Not Active	–	–	3160 nM
